# Rows were chosen to be rich in hits. Some 1.8% of all compounds tested hit in one or more screens of this group.
# NR2E3 ag-1: inhibitors of NR2E3-RetCOR corepressor binding, primary screen, NR2E3 agonist project, biochemical, TR-FRET, GST-NR2E3, biotin-RetCOR; Photoreceptor-specific nuclear receptor (Homo sapiens), Q9Y5X4; 1536-well; inhibition of corepressor binding, % at 4.78 µM; 0.12% of 320,000 active; AID 2300, 2010;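 active means percent inhibition above the cutoff of mean plus 3 SD of all tested compounds, set per screening campaign, cut at about 20% in these data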;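 further: 0% = DMSO wells and 100% = biotin wells as full block of FRET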
# Target sequence (Q9Y5X4 whole entry, looked up): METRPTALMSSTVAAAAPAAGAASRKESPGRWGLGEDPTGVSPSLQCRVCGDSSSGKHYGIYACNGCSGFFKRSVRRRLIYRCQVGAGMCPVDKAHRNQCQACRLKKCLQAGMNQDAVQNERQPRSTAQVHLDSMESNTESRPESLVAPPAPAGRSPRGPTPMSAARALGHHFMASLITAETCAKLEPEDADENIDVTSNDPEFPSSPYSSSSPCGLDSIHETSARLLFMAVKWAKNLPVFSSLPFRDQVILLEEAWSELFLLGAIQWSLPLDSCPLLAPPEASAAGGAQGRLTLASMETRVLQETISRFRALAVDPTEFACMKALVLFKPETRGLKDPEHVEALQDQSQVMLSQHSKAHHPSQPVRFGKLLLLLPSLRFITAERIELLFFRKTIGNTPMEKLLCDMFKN
#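 System: GST-NR2E3 and biotin-RetCOR proteins; probe or stimulus: 7 nM biotin-RetCOR; doses: compound at 4.8 µM, single dose; schedule: Compound–protein incubation for 5 h at 4 °C; detection: time-resolved FRET; read-out: percent inhibition; controls: biotin wells as high control, 0.6% DMSO wells as low control; format: 1536-well plates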
# PG9 binder: binders of HIV-1 gp120 antibody PG9, primary screen, biochemical, TR-FRET | TR-FRET gp120-PG9 antibody binding | inhibition, % at 6.7 µM | 0.43% of 360,000 active | AID 624416, 2012; in the data active means inhibition above about 8.5%
# GalR3 antag: GalR3 antagonists in HEK293 cells, primary screen, cell-based, fluorescence readout; Galanin receptor type 3 (Homo sapiens), O60755; HEK293 GalR3-CNG cAMP membrane potential fluorescence; galR3 body fused to GalR1 C-terminus; inhibition, % at 3 µM; 0.44% of 360,000 active;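 active means inhibition above the screen-wide average plus 3 SD, cut at about 13% in these data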;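 further: forskolin and galanin both at EC90 stimulate the cells; cAMP rise reported by CNG channel membrane potential dye signal; 0% = forskolin plus galanin with DMSO and 100% = forskolin alone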
# Rev-erbA mod: modulators of Rev-erb alpha DNA binding, primary screen, biochemical, FITC-DNA, fluorescence polarization, uHTS | 0.79% of 370,000 active | Rev-erbα–FITC-DNA binding, 90 min | AID 1259318, 2017 | Nuclear receptor subfamily 1 group D member 1 (Homo sapiens), P20393 | activity, % at 10 µM;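 active means activity above about 14%, limit read from the data; passing the limit was not always enough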;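 further: 0% = DMSO wells with 35 nM protein and 100% = DMSO wells with 750 nM protein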
# NR2E3 ag-2: NR2E3 agonists in two-hybrid cells, primary screen, cell-based, luminescence, CHO-S, Gal4-NCOR/VP16-NR2E3; 0.35% of 360,000 active; inhibition of corepressor binding, % at 3.98 µM; luciferase; Photoreceptor-specific nuclear receptor (Homo sapiens), Q9Y5X4;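 active means inhibition above the mean of all tested compounds plus 3 SD, cut at about 70% in these data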;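 further: 0% = DMSO with NR2E3 transfected cells and 100% = cells lacking NR2E3 construct; higher means lower luciferase signal from less NR2E3 corepressor binding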
# GalR3 conf: GalR3 antagonist hit confirmation, cell-based, fluorescence, triplicate. 59% of 1,600 active. shares compounds with GalR3 antag. HEK293 GalR3 CNG cAMP biosensor, membrane potential fluorescence; galR3 fused to GalR1 carboxy tail; challenged with forskolin and galanin at EC90. inhibition, % at 3 µM;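 active means inhibition above the primary screen's cutoff, the mean inhibition of all screened compounds plus 3 SD, cut at about 13% in these data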;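 further: 0% = forskolin plus galanin and 100% = forskolin alone with DMSO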
# HEK-CNG parental: nonspecific cAMP agonists in parental HEK-CNG cells, counter-screen for GalR3 antagonist project, cell-based, fluorescence, high throughput; AID 652268, 2013; 10% of 1,600 active; shares compounds with GalR3 antag; activation, % at 3 µM; HEK293-CNG parental cells, cAMP membrane potential fluorescence; normalised: DMSO wells 0%, forskolin wells 100%; in the data active means activation above about 1.3%
# Numbers without * were called inactive; · = no result shown.
SMILES,NR2E3 ag-1,PG9 binder,GalR3 antag,Rev-erbA mod,NR2E3 ag-2,GalR3 conf,HEK-CNG parental
CCOC(=O)Cn1c(=NC(=O)C(C)C)sc2c(C)cc(C)cc21,3,-1,0,0,-13,·,·
COc1c(/C=C2\SC(=Nc3ccccc3Cl)NC2=O)cccc1[N+](=O)[O-],6,-2,51*,0,-13,65*,1
Cc1cc(=O)[nH]c2ccc(S(=O)(=O)NC3CCCCC3)cc12,2,0,13*,4,-11,38*,0
COc1ccc(CC2(CO)CCN(Cc3ccc(OC(F)(F)F)cc3)CC2)cc1,-1,-1,17*,2,12,-4,1.8*
NC(=O)CC[C@H](NC(=O)c1ccc(F)cc1)C(=O)OCC(=O)NCc1ccc2c(c1)OCO2,·,-1,26*,4,-20,1,0
Cc1ccc(N(Cc2cc3ccccc3[nH]c2=O)S(=O)(=O)c2ccccc2)cc1,0,-4,-3,10,-12,·,·
Cc1ccc(-c2nc(C3CCCN(S(=O)(=O)c4ccc(C)c(C)c4)C3)no2)cc1 (stereo unspecified),·,·,·,-3,·,·,·
COc1ccc(NC(=O)c2sc3nc(N4CCOCC4)c4c(c3c2N)CC(C)(C)OC4)cc1,2,-1,0,-6,-16,·,·
Nc1oc2ccccc2c1C(=O)Cc1ccccc1O[C@@H]1O[C@H](CO)[C@@H](O)[C@H](O)[C@H]1O,-7,-2,16*,-3,-36,9,0
CCCC1CCC2(CC1)CCC2OC(=S)Nc1ccccc1Cl (stereo unspecified),·,·,·,0,·,·,·
CCOC(=O)c1cc[n+](CC(=O)c2ccc(F)cc2)cc1,1,-4,15*,-3,-14,3,0
CCc1nc2ccc(C(=O)Nc3ccc4c(c3)OCC(=O)N4)cn2c1N(CC)CCOC,·,-1,15*,-7,-17,11,0
C=CCCC(=O)N(Cc1ccccc1)c1ccccc1C(=O)Nc1cc(OC)ccc1OC,·,·,·,-2,·,·,·
COc1cccc(OCC(=O)Nc2ccncc2)c1,0,-1,-11,-4,-40,·,·
CN1C(=O)c2cc(NC(=O)c3cccc(F)c3)ccc2OC[C@@H]2O[C@H](CC(=O)NCc3ccccc3)CC[C@H]21,·,·,·,-1,·,·,·
CC1=CC(C)(C)n2c(O)c(N=NC(N)=S)c3c(C)ccc1c32,-1,-3,14*,1,1,8,-2
CCOC(=O)C1CCN(C(=O)c2ccc(OCC(=O)Nc3cccc(C(F)(F)F)c3)c(OC)c2)CC1,6,1,92*,-6,9,107*,0
CCOC(=O)c1sc2ncnc(N3CCN(C(=O)OCC)CC3)c2c1C,3,2,15*,1,2,21*,0
COc1ccc(C2=Nn3c(nnc3-c3ccccc3C(F)(F)F)SC2)cc1OC1CCOC1 (stereo unspecified),·,-3,15*,0,-30,17*,0
CCCC[C@@H]1C(=O)N2N=Cc3cc(C)c(C)cc3[C@H]2N2N=Cc3cc(C)c(C)cc3[C@@H]12,·,·,·,2,·,·,·
COc1cc(CCCN2C(=O)C(=O)NC[C@@H]2Cc2ccc(O)cc2)cc(OC)c1OC,6,1,16*,-1,-9,3,1
Cc1ccccc1Cn1ccc(NC(=O)c2cc3nc(-c4ccco4)cc(C(F)(F)F)n3n2)n1,-1,0,-3,0,-20,·,·
O=C(CNC(=O)c1ccc(F)cc1)Nc1ccccc1C(F)(F)F,1,0,14*,-2,1,-3,0
CCN(CC(=O)Nc1ccc(NC(C)=O)cc1)CC(=O)Nc1ccccc1C(=O)c1ccccc1,2,-2,17*,0,-18,4,0
O=C(Cc1ccc(S(=O)(=O)N2CCCC2)s1)N1CCN(c2ccccc2)CC1,2,-2,3,-2,3,·,·
SMILES,NR2E3 ag-1,PG9 binder,GalR3 antag,Rev-erbA mod,NR2E3 ag-2,GalR3 conf,HEK-CNG parental
O=S1(=O)C=CCN1Cc1cn(Cc2ccc(C(F)(F)F)cc2)nn1,·,·,·,-4,·,·,·
Cc1ccccc1C1CCC2(CCC(=O)N2CC[C@@H](O)c2ccccc2)CC1 (stereo partly specified),·,·,·,7,·,·,·
CCCCC[C@@H](/C=C/C1C(=O)C=C[C@H]1C/C=C\CCCC(=O)OC)OC(C)=O (stereo partly specified),·,0,59*,0,-7,90*,0
COc1ccc(S[C@]2(C(=O)N3CCCC3)CC(=O)N(P(=O)(OC)OC)[C@@H]2c2ccc(OC)cc2)cc1,·,·,·,3,·,·,·
CCn1c(Cc2cccs2)nnc1SCC(=O)Nc1ccc(OCc2ccccc2)cc1,·,·,·,4,·,·,·
COc1ccc(C(=O)N=c2sc3c(C)ccc(OC)c3n2C)cc1OC,-1,0,-2,14,-44,·,·
Cc1cc(=O)n2[nH]c(=O)c(N=Nc3ccccc3)c2[nH]1,-5,-12,-3,8,-11,·,·
COc1ccc(CCNC(=O)CCc2nc3sc4c(c3c(=O)[nH]2)CCCC4)cc1,3,7,-1,0,-4,·,·
Cc1cc(C(=O)Nc2cccc(/C=C/C(=O)O)c2)c(C)o1,4,-3,46*,6,-6,88*,0
CC(C)(Cc1cc(CC(C)(C)C(=O)O)cc(C(C)(C)C)c1)C(=O)O,4,-2,-3,-1,-4,·,·
CC(CCN1CCC(C(O)(c2ccccc2)c2ccccc2)CC1)Oc1ccc(F)cc1 (stereo unspecified),·,·,·,-2,·,·,·
C=CCOc1cccc(C2C(C(=O)c3ccco3)=C(O)C(=O)N2Cc2ccncc2)c1 (stereo unspecified),5,2,-3,-1,-2,·,·
CSc1ccccc1NC(=O)c1cnc2scc(C)n2c1=O,0,2,23*,-7,-51,5,0
CCOc1ccc(C(=O)Nc2ccc(N3CCN(C(C)=O)CC3)cc2)cc1[N+](=O)[O-],1,-4,-6,0,-15,·,·
